Assay results as given in ChEMBL document CHEMBL4765453, “Phenanthrolinic analogs of quinolones show antibacterial activity against M. tuberculosis” (Eur J Med Chem, 2020).
≈ marks a conversion by molar mass, not a printed value.

Legend:
Assay type in all cases: functional
Conditions in all cases: time 7 day
[1] = tested on: Mycobacterium tuberculosis; experiment: Antitubercular activity against FQ resistant Mycobacterium tuberculosis H37Rv harboring gyrA Ala-90-Val mutant measured after 7 days by resazurin microtiter assay
Summary of the method: (§1)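 Resazurin microtiter assay with two-fold drug dilutions in complete 7H9 broth. Exponential-phase cells are diluted to a final OD600 of 0.005 in 7H9 without Tween. Incubation is 7 days at 37°C, then 0.01% resazurin is added and plates are held 24 h more. MIC is the lowest concentration preventing the blue-to-pink change. Each MIC is determined three times in duplicate experiments.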

[2] = tested on: Mycobacterium tuberculosis; experiment: Antitubercular activity against FQ resistant Mycobacterium tuberculosis H37Rv harboring gyrA Asp-94-Gly mutant measured after 7 days by resazurin microtiter assay; summary of the method: as §1
[3] = tested on: Mycobacterium tuberculosis; experiment: Antitubercular activity against FQ resistant Mycobacterium tuberculosis H37Rv harboring gyrA Gly-88-Cys mutant measured after 7 days by resazurin microtiter assay; summary of the method: as §1
[4] = tested on: Mycobacterium tuberculosis; experiment: Antitubercular activity against FQ resistant Mycobacterium tuberculosis H37Rv harboring gyrA Ser-91-Pro mutant measured after 7 days by resazurin microtiter assay; summary of the method: as §1
[5] = tested on: Mycobacterium tuberculosis; experiment: Antitubercular activity against FQ resistant Mycobacterium tuberculosis H37Rv harboring gyrA Ala-90-Val/gyrB Glu-540-Val mutant measured after 7 days by resazurin microtiter assay; summary of the method: as §1
[6] = tested on: Mycobacterium tuberculosis; experiment: Antitubercular activity against FQ resistant Mycobacterium tuberculosis H37Rv harboring gyrA Asp-94-Gly/gyrB Asp-500-Asn mutant measured after 7 days by resazurin microtiter assay; summary of the method: as §1

Row | SMILES | MIC90 [1] [µM] | MIC90 [2] [µM] | MIC90 [3] [µM] | MIC90 [4] [µM] | MIC90 [5] [µM] | MIC90 [6] [µM]
1 | CCn1cc(C(=O)O)c(=O)c2cc([N+](=O)[O-])c3cccnc3c21 | 11.68 (≈ 3.66 µg/mL) | 2.99 (≈ 0.937 µg/mL) | 11.68 (≈ 3.66 µg/mL) | 11.68 (≈ 3.66 µg/mL) | 11.68 (≈ 3.66 µg/mL) | 5.84 (≈ 1.83 µg/mL)
2 | CCOC(=O)c1cn(C)c2c(cc([N+](=O)[O-])c3cccnc32)c1=O | >50 | 1.21 (≈ 0.396 µg/mL) | >50 | >50 | >50 | >50
3 | CC1COc2c(N3CCN(C)CC3)c(F)cc3c(=O)c(C(=O)O)cn1c23 (configuration not stated) [OFLOXACIN] | 13.8 (≈ 4.99 µg/mL) | 13.8 (≈ 4.99 µg/mL) | 27.6 (≈ 9.97 µg/mL) | 27.6 (≈ 9.97 µg/mL) | 27.6 (≈ 9.97 µg/mL) | 27.6 (≈ 9.97 µg/mL)
4 | COc1c(N2C[C@@H]3CCCN[C@@H]3C2)c(F)cc2c(=O)c(C(=O)O)cn(C3CC3)c12 [MOXIFLOXACIN] | 3.08 (≈ 1.24 µg/mL) | 3.08 (≈ 1.24 µg/mL) | 6.16 (≈ 2.47 µg/mL) | 6.16 (≈ 2.47 µg/mL) | 6.16 (≈ 2.47 µg/mL) | 6.16 (≈ 2.47 µg/mL)
5 | CCn1cc(C(=O)O)c(=O)c2ccc(C)nc21 [NALIDIXIC ACID] | >50 | >50 | >50 | >50 | >50 | >50
6 | CCOC(=O)c1cn(CC)c2c(cc([N+](=O)[O-])c3cccnc32)c1=O | >50 | 4.99 (≈ 1.7 µg/mL) | >50 | >50 | >50 | >50
7 | Cn1cc(C(=O)O)c(=O)c2cc([N+](=O)[O-])c3cccnc3c21 | 5.28 (≈ 1.58 µg/mL) | 2.64 (≈ 0.79 µg/mL) | 2.64 (≈ 0.79 µg/mL) | 5.28 (≈ 1.58 µg/mL) | 5.28 (≈ 1.58 µg/mL) | 5.28 (≈ 1.58 µg/mL)
